The source of these data is PMC10442107 (Hepatology (Baltimore, Md.), 2023).

The conditions of data set [1]: compared with levels in BDL mice of the current study; cited from earlier work.
For data set [2], the target named is T1, ileal ASBT (Mus musculus, UniProt P70172).
T1 sequence (P70172 1-348): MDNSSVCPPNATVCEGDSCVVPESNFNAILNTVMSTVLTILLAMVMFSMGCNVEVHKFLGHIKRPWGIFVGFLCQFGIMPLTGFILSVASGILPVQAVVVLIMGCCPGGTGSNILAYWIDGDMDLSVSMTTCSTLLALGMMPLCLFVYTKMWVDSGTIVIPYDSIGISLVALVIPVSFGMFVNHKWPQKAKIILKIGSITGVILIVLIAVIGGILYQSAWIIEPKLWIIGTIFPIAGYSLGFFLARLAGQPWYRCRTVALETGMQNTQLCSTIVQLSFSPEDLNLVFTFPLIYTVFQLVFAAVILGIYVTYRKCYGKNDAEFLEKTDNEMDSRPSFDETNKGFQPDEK
Nature of the data set: Pharmacodynamic study in normal wild-type C57BL/6N mice. It counts as in vivo. The gist of the method:
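Adult C57BL/6N mice (13–14 weeks) were gavaged daily for 8 days with the test compound at 3 or 10 mg/kg/d or with vehicle (0.5% CMC + 0.1% Tween 80). Feces were collected between days 6 and 7 and urine 2 h after the day-8 terminal dose. Total bile acids were measured with commercial kits and compared with vehicle by 1-way ANOVA with Dunnett post hoc test.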

Data set [3] can be described thus: Oral pharmacokinetic profile of A3907 and A3309 in BDL mice. It counts as in vivo, mouse. In outline:
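Adult male C57BL/6 mice with bile duct ligation received the test compound or a gut-restricted ASBT inhibitor by mouth at 3 or 10 mg/kg once daily for 7 days. Plasma exposure was profiled and set against normal wild-type mice dosed under the same conditions.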

The subject of data set [4] is BDL mice. The data set is described as follows: Bile duct ligation. To be noted: 3 mg/kg/d. It counts as in vivo, mouse. In outline:
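Male mice on a C57BL/6J background, age-matched, underwent bile duct ligation. Oral gavage dosing started 3 days after surgery and continued once daily for 11 days, with the comparator ASBT inhibitor at 3 mg/kg. Blood for serum biochemistry was taken by cardiac puncture at sacrifice. RNAseq was run on RNA from terminal liver samples (15 mg fresh tissue).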

For data set [5] the following is noted: pediatric, cited from earlier work.
In data set [6] the test system is Mdr2 −/− mice. To be noted: cited from earlier work.
Where [7] appears, read: 11 days, A3907 vs A3309 comparison.
[8] abbreviates: progressive familial intrahepatic cholestasis.

Like-named read-outs stand apart in the source and are kept apart here.

Take `CCCCC1(CCCC)CN(c2ccccc2)c2cc(SC)c(OCC(=O)N[C@@H](C(=O)NCC(=O)O)c3ccccc3)cc2S(=O)(=O)C1` [A3309]: the “systemic exposure in humans at the therapeutically relevant dose” value in data set [1] is reported as “several-fold lower than levels demonstrating signs of efficacy in BDL mice”. Further, the “urine BA levels” value in data set [2] (normal mice, oral 3 and 10 mg/kg/d, 2 hours after dose on day 8) is listed as “did not change”. In data set [2] (normal nonfasted mice, oral 3 and 10 mg/kg/d once daily for 7 days, vs vehicle), the “fecal BA levels” value is “significant elevation of fecal BA levels”. In addition, in data set [3] (BDL mice, 3 or 10 mg/kg oral daily), the “serum levels compared with A3907” value was “significantly lower than A3907”. In addition, in data set [3] (same experimental conditions, WT data not shown), the “plasma exposure in BDL mice relative to normal WT mice” value was ~ 6 fold. In data set [4] (setting [7]), the “serum and biliary BAs levels” value was “attenuated BA levels in a nonsignificant fashion”; the “urinary BA excretion” value is “induced urinary BA excretion to some extent”. For the same compound, the “number of dysregulated hepatic genes normalized” value in data set [4] (liver RNAseq, of 5790 DEGs vs sham) came to 15.
`CCCCC1(CCCC)CN(c2ccccc2)c2cc(SC)c(OCC(=O)N[C@@H](C(=O)N[C@@H](CC)C(=O)O)c3ccc(O)cc3)cc2S(=O)(=O)N1` [A4250, odevixibat]: in data set [5] (setting [8]), the BA load entry was “reduced” and the pruritus result is “decreased”. In data set [6], the “BA levels in serum and bile” value is recorded as “reduced”; the cholestatic liver disease entry is on record as “improved”.
With `CCCCC1(CCCC)CS(=O)(=O)c2ccc(N(C)C)cc2[C@@H](c2ccc(OCCCC[N+]34CCN(CC3)CC4)cc2)[C@H]1O` [SC-435], in data set [6], the “BA levels in serum and bile” value was “reduced”; the cholestatic liver disease entry is on record as “improved”.
For the compound `CCCCC1(CCCC)CS(=O)(=O)c2ccc(N(C)C)cc2[C@@H](c2ccc(OCc3ccc(C[N+]45CCN(CC4)CC5)cc3)cc2)[C@H]1O` [maralixibat], in data set [5] (Alagille syndrome), the BA load result is reported as “reduced” and the pruritus entry is reported as “decreased”.
